An excerpt weighted towards active compounds, which were near 4.3% of everything screened.
FLuc stim CS: firefly luciferase counter-screen for stimulation assays. P08659. ATPlite luciferase biochemical, luminescence, 10 min; 0 = ATP-free wells, 1 = DMSO control. activation factor at 10 µM. 200,000 tested, under 10 active. AID 1027;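 active means luciferase activation factor, scaled between plate controls, of at least 2 with compound at 10 µM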
Target sequence (P08659 whole entry, looked up): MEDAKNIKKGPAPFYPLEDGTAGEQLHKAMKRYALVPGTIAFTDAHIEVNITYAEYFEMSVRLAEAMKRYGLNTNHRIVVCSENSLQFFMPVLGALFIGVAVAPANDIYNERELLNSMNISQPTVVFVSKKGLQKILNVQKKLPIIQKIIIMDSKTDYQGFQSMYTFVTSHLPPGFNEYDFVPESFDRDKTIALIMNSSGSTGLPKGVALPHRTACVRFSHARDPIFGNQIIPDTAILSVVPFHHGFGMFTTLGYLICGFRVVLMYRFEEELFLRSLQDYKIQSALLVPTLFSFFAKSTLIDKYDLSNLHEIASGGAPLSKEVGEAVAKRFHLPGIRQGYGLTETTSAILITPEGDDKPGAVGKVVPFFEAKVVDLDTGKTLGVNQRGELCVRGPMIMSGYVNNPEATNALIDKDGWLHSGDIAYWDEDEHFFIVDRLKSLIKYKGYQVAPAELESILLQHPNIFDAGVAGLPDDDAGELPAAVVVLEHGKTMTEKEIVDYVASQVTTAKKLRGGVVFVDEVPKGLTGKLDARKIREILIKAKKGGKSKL
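assay system = Luciferase/luciferin detection reagent, cell-free biochemical luciferase assay | also added = ATP substrate | times = 10 min post-reagent at room temperature | measured by = luminescence from luciferase reaction | measure = luciferase activation, seen as luminescence increase over controls | benchmarks = low control with PBS replacing ATP, high control enzyme plus ATP without compound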
APP 5'UTR act: APP 5'UTR luciferase reporter activation. SH-SY5Y APP 5'UTR luciferase reporter, luminescence; zero percent = DMSO vehicle wells. activation, % at 2 µM. hit rate 1% among 190,000. AID 1276;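 active means activation above a set limit, based on mean plus 3 SD of controls, cut at about 140% in these data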
FLuc inh counter: inhibits firefly luciferase, flagging false hits in luciferase inhibition screens; P08659; ATPLite firefly luciferase biochemical luminescence, 10 min; inhibition, % at 10 µM; hit rate 1.5% among 200,000; AID 1006;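 active means inhibition above about 50% when tested at 10 µM, limit read from the data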
NF-kB neuron act: NF-kB expression increase, human neuronal cells; AID 1239; hit rate 1.6% among 190,000; fold change at 12.5 µM; NF-kB reporter expression; hits give high values; in the data active means fold change above about 3.3
STAT1 act: increases IFN-gamma driven STAT1 reporter signal. NIH 3T3 STAT1-luciferase reporter, luminescence; 100% = IFN-gamma alone, no compound. activation (% of control), % at 5.5 µM. hit rate 2.6% among 200,000;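 active means activation above the screen-wide mean activation plus 3 SD, cut at about 130% in these data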;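 further: raw ratio to IFN-gamma control signal so 100% means no change and 0% no light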
SDO1 yeast rescue: restores growth of sdo1-depleted yeast | S. cerevisiae sdo1-depleted JHY4D growth rescue, OD600 30 h; hits give high values; pdr5 snq2 efflux-pump mutant strain | z-score at 10 µM | hit rate 0.21% among 140,000;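 active means z-score above 3 at both the 24 hr and the 30 hr optical density reads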;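 further: z-score against mean and SD of all compound wells on the same plate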
* hit, by the source's call; . = no result given.

SMILES	FLuc stim CS	APP 5'UTR act	FLuc inh counter	NF-kB neuron act	STAT1 act	SDO1 yeast rescue
CC(C)(C)/C(O)=C/c1nc2ccccc2[nH]c1=O	1	13	3	1.5	97	0.56
CC(C)(C)S(=O)(=O)c1cnc2c(-c3ccsc3)cnn2c1N	0.9	85	8	1	132*	.
COc1ccc(NC(=O)CN2CCCCC2)cc1	1	15	0	1.3	100	0.66
Cc1ccc(N/C=C/C(=O)C(C)(C)C)c(O)c1	0.9	21	8	2.1	97	-0.28
Cc1cc(C)n(/N=C/c2ccccc2O)c(=O)c1	1	25	-2	1.3	94	.
CCOC(=O)C(Cc1ccccc1)C(=O)Nc1cccc2ccccc12 (stereo unspecified)	1	-2	0	0.88	100	0.97
O=C(CCCOc1ccccc1)N1CCN(c2ccccn2)CC1	1	153*	1	2.9	129*	0.21
CCCC(C)C(=O)Nc1ccc(S(=O)(=O)Nc2nccs2)cc1 (stereo unspecified)	1	-6	-4	1.3	103	.
Cc1ccc(-c2nc(C#N)c(NCc3ccco3)o2)cc1	1	73	4	3.6*	113	-0.72
Cc1noc(C)c1C1(O)CCCCCCCCCCC1	1	9	-4	1.2	100	-0.85
Cc1ccc(C(=O)NCC(=O)O)o1	1.1	9	-7	1.2	106	.
CC(C)[C@H](NC(=O)c1ccco1)C(=O)OCC(=O)Nc1cccc(F)c1	1.1	-15	-6	1.2	99	.
CCCN=Cc1sc2ccc(OCC)cc2c1O	0.9	45	10	1.8	130*	0.21
CN(C)c1ccc(/C=N/NC(=O)CCCO)cc1	0.9	1	7	2.3	113	.
O=C(NCCCN1CCOCC1)c1cc(-c2ccccc2)on1	1	19	-3	5.5*	118	0.74
CCSc1nc(CC)c2c(c1C#N)CCCC2	1	2	-2	1.3	103	0
Cc1cccc(OCCOCCSc2ncccn2)c1	1.1	22	-8	1.3	110	-0.99
Cc1c(NC(=O)c2ccc(N(Cc3ccccc3)S(C)(=O)=O)cc2)c(=O)n(-c2ccccc2)n1C	1	-6	-1	1.2	105	.
Cc1ccc2oc(-c3cccc(NC(=O)Cc4cccs4)c3)nc2c1	1	-5	5	1.1	120	-2.2
COc1ccc2c(c1)sc1nc(-c3ccccc3)cn12	0	-87	97*	0.63	34	-2.6
Cc1n(C)c2cc(Cl)ccc2[n+]1Cc1ccccc1	1	-5	-4	0.84	93	.
O=C(O)c1ccc(NC(=O)c2cn(-c3ccccc3)nc2-c2ccccc2)cc1	0.7	13	26	0.97	146*	.
Cc1nc2ccccc2n1CC(=O)NC(C)C1CC2CCC1C2 (stereo unspecified)	1	8	0	1.2	72	.
Clc1ccc(Cn2ncc3c(N4CCCCC4)ncnc32)cc1	1.1	17	-6	0.51	97	-2.2
Cn1c(=O)c2c(SCc3c(F)cccc3Cl)nc(CC(C)(C)C)nc2n(C)c1=O	1	7	-4	0.98	106	1.2
SMILES	FLuc stim CS	APP 5'UTR act	FLuc inh counter	NF-kB neuron act	STAT1 act	SDO1 yeast rescue
Nc1cc(Cl)nc(N/N=C/c2c(O)ccc3ccccc23)n1	0.7	18	29	4.4*	96	-1.5
O=c1[nH]ncc(N/N=C\c2cccs2)c1Cl	1	6	0	1.2	87	.
Cc1ccc(NC(=O)C(=O)NCC2CCCO2)cc1 (stereo unspecified)	0.9	42	10	2.1	137*	.
C=CCN(Cc1nc(-c2cc(OC)ccc2OC)oc1C)C1CCS(=O)(=O)C1 (stereo unspecified)	1.1	-6	-5	1.2	102	.
Cc1cc(-c2nc3ncccc3o2)ccc1N	0.7	43	30	1.8	139*	1.5
Nc1nc2ccccc2n1C(=O)CCc1ccccc1	0.8	49	17	2.6	136*	-0.77
O=C(CCCN1CCOCC1)c1ccc2c(c1)OCCO2	0.9	101	5	1.4	142*	0.41
CCNc1oc(-c2cccc3ccccc23)nc1C#N	1	12	-2	1.3	117	-1.2

Bioassay records from PubChem.
